Test results as given in publication PMC6839502 (Journal of Alzheimer's Disease, 2019).
Where “and” joins values, the source holds several entries; their conditions need not be identical. Equal values may be shown once. Read-outs that look alike come from different tables or passages of the source.

What was measured:
Aβ40 and Aβ42 = settings: animal studies, subcutaneous administration; cited from earlier work
CSF Aβ1–40 and Aβ1–42 = experiment: Population PK/PD model of CSF Aβ1–40 and Aβ1–42; set-up: species or system human; settings: in approximately 50% of subjects, simulated
Summary of the method: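 Population PK/PD model built on pooled data from both studies: CSF Aβ at baseline plus one steady-state trough value. Indirect-response model in which plasma drug concentration lowers the Aβ production rate. Population PK parameters were fixed. CSF turnover rates were fixed at 0.084/h (Aβ1–40) and 0.12/h (Aβ1–42), taken from a separate serial-CSF study.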

plasma Aβ fragments = experiment: Plasma Aβ fragments after single and multiple doses; assay type: in vivo, human; settings: 275 mg, on Day 1
Summary of the method: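 Healthy adults, oral QD dosing versus placebo, Part B. Pre-dose blood was drawn on Days 1, 2, 4, 7, 10, and 14. Plasma Aβ1–40 was measured by DELFIA (LLOQ 12.1 pg/mL). Log change from baseline was analysed by mixed-model repeated measures: treatment, time, and their interaction as fixed effects, subject as random effect, and log baseline as covariate. Results were expressed as placebo-adjusted reduction.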

CSF Aβ fragments = experiment: CSF Aβ fragments, sAβPPα and sAβPPβ after multiple doses; assay type: in vivo, human; settings: healthy adults
Summary of the method: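 Healthy adults (18–55 y), randomized double-blind placebo-controlled, oral QD for 14 days, fasted on Days 1, 7, and 14. Lumbar-puncture CSF was taken on Day –3 (B8271004) or Day 0 (B8271001) and on Day 15, 24 h post last dose. Total Aβ was measured by DELFIA (LLOQ 391.0 pg/mL). Ln change from baseline was analysed by ANCOVA with treatment as a fixed effect and ln baseline as covariate, then converted to percent change versus pooled placebo with 2-sided 80% CI.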

CYP3A4/5 = settings: in vitro experiments; ref data on file; cited from earlier work
BACE1 over BACE 2 [1] = settings: radioligand binding assay; cited from earlier work
BACE1 over BACE 2 [2] = settings: fluorescence polarization (FP) assay; cited from earlier work

SMILES: C[C@H]1C[C@H]2CSC(N)=N[C@@]2(c2nc(NC(=O)c3ccc(OC(F)F)cn3)cs2)CO1 [PF-06751979]
- Aβ40 and Aβ42 in the brain and CSF (Aβ40 and Aβ42): robust reductions
- Predicted average reduction of CSF Aβ1–40 and Aβ1–42 at steady state (CSF Aβ1–40 and Aβ1–42; 30 mg QD): approximately 60%
- Predicted average reduction of CSF Aβ1–40 and Aβ1–42 at steady state (CSF Aβ1–40 and Aβ1–42; 75 mg QD): ~80%
- Predicted average reduction of CSF Aβ1–40 and Aβ1–42 at steady state (CSF Aβ1–40 and Aβ1–42; 110 mg QD): ~85%
- Maximum observed placebo-adjusted reduction in plasma Aβ1–40, multiple doses (plasma Aβ fragments): 88.3%
- CSF Aβ1–38 percent change from baseline to Day 15 (2-sided 80% CI) (CSF Aβ fragments; 50 mg QD 14 days, B8271001): –58.4 (–61.34, –55.28) %
- CSF Aβ1–40 percent change from baseline to Day 15 (2-sided 80% CI) (CSF Aβ fragments; 50 mg QD 14 days, B8271001): –70.2 (–74.20, –65.52) %
- CSF Aβ1–40 placebo-adjusted percent change from baseline to Day 15 (2-sided 80% CI) (CSF Aβ fragments; 50 mg QD 14 days, B8271001): –68.1 (–75.87, –57.86) %
- CSF Aβ1–42 percent change from baseline to Day 15 (2-sided 80% CI) (CSF Aβ fragments; 50 mg QD 14 days, B8271001): –71.9 (–74.97, –68.57) %
- CSF Aβ total percent change from baseline to Day 15 (2-sided 80% CI) (CSF Aβ fragments; 50 mg QD 14 days, B8271001): –64.0 (–66.62, –61.25) %
- CSF Aβx-38 percent change from baseline to Day 15 (2-sided 80% CI) (CSF Aβ fragments; 50 mg QD 14 days, B8271001): –60.2 (–63.42, –56.67) %
- CSF Aβx-40 percent change from baseline to Day 15 (2-sided 80% CI) (CSF Aβ fragments; 50 mg QD 14 days, B8271001): –60.4 (–63.71, –56.76) %
- CSF Aβx-42 percent change from baseline to Day 15 (2-sided 80% CI) (CSF Aβ fragments; 50 mg QD 14 days, B8271001): –64.3 (–67.21, –61.11) %
- CSF sAβPPα percent change from baseline to Day 15 (2-sided 80% CI) (CSF Aβ fragments; 50 mg QD 14 days, B8271001): 48.4 (38.56, 58.98) %
- CSF sAβPPβ percent change from baseline to Day 15 (2-sided 80% CI) (CSF Aβ fragments; 50 mg QD 14 days, B8271001): –70.6 (–72.23, –68.93) %
- CSF Aβ1–38 percent change from baseline to Day 15 (2-sided 80% CI) (CSF Aβ fragments; 125 mg QD 14 days, B8271004): –80.3 (–81.51, –79.06) %
- CSF Aβ1–40 percent change from baseline to Day 15 (2-sided 80% CI) (CSF Aβ fragments; 125 mg QD 14 days, B8271004): –85.5 (–86.45, –84.38) %
- CSF Aβ1–40 placebo-adjusted percent change from baseline to Day 15 (2-sided 80% CI) (CSF Aβ fragments; 125 mg QD 14 days, B8271004): –83.8 (–85.65, –81.78) %
- CSF Aβ1–42 percent change from baseline to Day 15 (2-sided 80% CI) (CSF Aβ fragments; 125 mg QD 14 days, B8271004): –86.4 (–87.40, –85.28) %
- CSF Aβ total percent change from baseline to Day 15 (2-sided 80% CI) (CSF Aβ fragments; 125 mg QD 14 days, B8271004): –80.1 (–81.01, –79.18) %
- CSF Aβx-38 percent change from baseline to Day 15 (2-sided 80% CI) (CSF Aβ fragments; 125 mg QD 14 days, B8271004): –82.0 (–83.18, –80.74) %
- CSF Aβx-40 percent change from baseline to Day 15 (2-sided 80% CI) (CSF Aβ fragments; 125 mg QD 14 days, B8271004): –81.0 (–82.16, –79.76) %
- CSF Aβx-42 percent change from baseline to Day 15 (2-sided 80% CI) (CSF Aβ fragments; 125 mg QD 14 days, B8271004): –81.9 (–82.76, –80.91) %
- CSF sAβPPα percent change from baseline to Day 15 (2-sided 80% CI) (CSF Aβ fragments; 125 mg QD 14 days, B8271004): 58.7 (48.89, 69.05) %
- CSF sAβPPβ percent change from baseline to Day 15 (2-sided 80% CI) (CSF Aβ fragments; 125 mg QD 14 days, B8271004): –81.3 (–82.21, –80.27) %
- CSF Aβ1–38 percent change from baseline to Day 15 (2-sided 80% CI) (CSF Aβ fragments; 275 mg QD 14 days, B8271004): –87.9 (–88.82, –86.98) %
- CSF Aβ1–40 percent change from baseline to Day 15 (2-sided 80% CI) (CSF Aβ fragments; 275 mg QD 14 days, B8271004): –92.9 (–93.54, –92.25) %
- CSF Aβ1–40 placebo-adjusted percent change from baseline to Day 15 (2-sided 80% CI) (CSF Aβ fragments; 275 mg QD 14 days, B8271004): –92.1 (–93.15, –90.98) %
- CSF Aβ1–42 percent change from baseline to Day 15 (2-sided 80% CI) (CSF Aβ fragments; 275 mg QD 14 days, B8271004): –93.6 (–94.22, –92.93) %
- CSF Aβ total percent change from baseline to Day 15 (2-sided 80% CI) (CSF Aβ fragments; 275 mg QD 14 days, B8271004): –86.5 (–87.26, –85.74) %
- CSF Aβx-38 percent change from baseline to Day 15 (2-sided 80% CI) (CSF Aβ fragments; 275 mg QD 14 days, B8271004): –90.1 (–90.91, –89.23) %
- CSF Aβx-40 percent change from baseline to Day 15 (2-sided 80% CI) (CSF Aβ fragments; 275 mg QD 14 days, B8271004): –87.6 (–88.55, –86.62) %
- CSF Aβx-42 percent change from baseline to Day 15 (2-sided 80% CI) (CSF Aβ fragments; 275 mg QD 14 days, B8271004): –86.6 (–87.43, –85.76) %
- CSF sAβPPα percent change from baseline to Day 15 (2-sided 80% CI) (CSF Aβ fragments; 275 mg QD 14 days, B8271004): 81.7 (67.79, 96.85) %
- CSF sAβPPβ percent change from baseline to Day 15 (2-sided 80% CI) (CSF Aβ fragments; 275 mg QD 14 days, B8271004): –84.3 (–85.28, –83.26) %
- Maximum observed (placebo-adjusted) reduction in CSF Aβ1–42 (CSF Aβ fragments; 275 mg QD, 24 h after Day 14 dose): ~93% and 92.9%
- CYP3A4/5 inhibition (CYP3A4/5): weak metabolism-dependent inhibitor
- Selectivity for BACE1 over BACE2 (BACE1 over BACE 2 [1]): 26.6 fold
- Selectivity for BACE1 over BACE2 (BACE1 over BACE 2 [2]): 6.4 fold
